NF-kB expr up = activators of NF-kB expression in neurons, primary screen, cell-based, HTS; 190,000 tested, 1.6% active; fold change at 12.5 µM; human neuronal cells, NF-kB reporter expression; hits give high values; in the data active means fold change above about 3.3
STAT1 activator = STAT1 signaling activators, primary screen, cell-based, HTS, luciferase reporter | 200,000 tested, 2.6% active | activation (% of control), % at 5.5 µM | AID 932, 2007 | NIH 3T3 STAT1-luciferase reporter, IFN-gamma, luminescence; 100% = IFN-gamma alone, no compound;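 active means activation above the screen-wide mean activation plus 3 SD, cut at about 130% in these data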;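 further: raw ratio to IFN-gamma control signal so 100% means no change and 0% no light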
STAT3 act = IL-6 driven STAT3 reporter potentiators, primary screen, U3A cells, luciferase, luminescence, MLSCN library; IL-6 STAT3-luciferase reporter; 100% = signal with IL-6 EC80 alone; AID 871, 2007; activation (% of control), % at 5.6 µM; 190,000 tested, 0.91% active;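 active means activation above the screen-wide mean of compound activation plus 3 SD, cut at about 130% in these data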;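 further: 0% = background luminescence of wells with medium and substrate only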
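Material: STAT3-luciferase reporter U3A cells; Probe or stimulus: IL-6 (33 ng/mL); Incubation: compound pre-incubation 1 h before IL-6, then 6 h stimulation at 37 °C; Technique: luminescence from STAT3-driven luciferase reporter; Evaluation: % activation versus median of IL-6-stimulated wells; Controls: IL-6-only high control.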
STAT1 inh = STAT1 signaling inhibitors, primary screen, cell-based, HTS, luciferase reporter; NIH 3T3 STAT1-luciferase reporter, IFN-gamma, luminescence; inhibition, % at 5.5 µM; 200,000 tested, 0.35% active;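 active means inhibition above a set limit, the mean inhibition across all tested compounds plus 3 SD, cut at about 34% in these data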;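 further: 0% = IFN-gamma with DMSO and 100% = IFN-gamma with 300 µM nifuroxazide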
APP 5'UTR act = activators of APP 5'UTR luciferase reporter, primary screen, SH-SY5Y cells; SH-SY5Y APP 5'UTR luciferase reporter, luminescence; zero percent = DMSO vehicle wells; activation, % at 2 µM; 190,000 tested, 1% active; AID 1276, 2008;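 active means activation above a set limit, based on mean plus 3 SD of controls, cut at about 140% in these data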
STAT3 blocker = IL-6 driven STAT3 reporter inhibitors, primary screen, U3A cells, luciferase, luminescence, MLSCN library | AID 862, 2007 | inhibition, % at 5.5 µM | 190,000 tested, 0.89% active | IL-6 STAT3-luciferase reporter; host cell line lacks STAT1;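 active means inhibition above the mean inhibition across all screened compounds plus 3 SD, cut at about 44% in these data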;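 further: 0% = DMSO only wells and 100% = 100 µM nifuroxazide control wells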
Starred values were filed as active, the others as inactive; / = no result shown. Hits are enriched below; roughly 5.1% of the tested compounds scored in any of these assays.

SMILES	NF-kB expr up	STAT1 activator	STAT3 act	STAT1 inh	APP 5'UTR act	STAT3 blocker
O=S(=O)(NCc1cc(-c2ccccc2Cl)no1)c1ccccc1	1	96	95	4	-21	12
C(=N\Nc1ncnc2nc[nH]c12)/c1cccs1	1.6	134*	85	-37	42	22
Cc1cc(NC(=O)c2ccccc2)sc1C	5.3*	131*	92	-34	154*	17
O=C(Nc1cccc(Cl)c1)Nc1nc(-c2ccc(Cl)cc2)cs1	1.2	85	78	16	5	33
c1ccc(-c2nc3cc4ccccc4cc3[nH]2)nc1	2.8	60	28	44*	157*	86*
COc1cccc(CC2(CO)CCN(Cc3cccn3-c3cccnc3)CC2)c1	1	100	101	-2	8	3
COCCNC(=O)C1CC(c2ccc([N+](=O)[O-])cc2)=NO1 (configuration not stated)	1.3	103	99	-3	-10	8
Cc1ccc(C(=O)Nc2ccc3c(c2)CCC3)o1	7.8*	137*	96	-38	119	9
CCCCSc1nnc(CSc2nc3nc(C)cc(C)n3n2)o1	1.1	103	104	-3	-3	-6
COc1ccc(CNC(=O)C(C)c2ccc([N+](=O)[O-])cc2)cc1 (configuration not stated)	1.2	113	106	-16	-1	-2
COc1ccc(-n2ncc3c(Nc4cccc(C)c4)ncnc32)cc1	1.7	118	98	-19	98	9
COc1ccc(-c2nc3ccc([N+](=O)[O-])cc3o2)cc1	2.8	111	90	-13	150*	16
CCCc1nc2sc3ccccc3c(=O)c2c(=O)n1Cc1ccco1	0.93	96	147*	4	1	-50
CCOC(=O)c1ccc(N/C=C/C(=O)C(C)(C)C)cc1	4.2*	136*	88	-40	98	19
Fc1cccc(/C=N/NC(=S)Nc2ccccc2Cl)c1	1.7	131*	99	-35	14	2
CC(=O)N1CCN=C1SCc1ccc(Cl)cc1	1.1	100	95	1	-5	6
COc1cc(OC)cc(-n2nnnc2SCC(=O)Nc2nc3c(s2)CCCC3)c1	1.2	100	101	-1	-4	0
CC(NC(=O)C1c2ccccc2Oc2ccccc21)C1CCCO1 (configuration not stated)	0.93	98	99	-1	-7	6
CCN(CC)CC#CCC(C)(c1ccccc1)c1ccccc1	1.1	99	104	1	-9	3
Cc1ccc(NC(=O)c2csc(-c3ccccc3)c2C)cc1	0.78	43	19	63*	216*	104*
S=C(Nc1ccccc1)Nc1ccc(OCc2ccc(Cl)cc2Cl)cc1	0.4	47	51	59*	-70	64*
CCC(=O)N1CCc2cc(S(=O)(=O)CCC(=O)Nc3cccc(C)n3)ccc21	1.2	98	104	-1	5	1
N#C/C(=N\Nc1ccccc1[N+](=O)[O-])C(=N)N1CCCCC1	5.6*	136*	90	-39	176*	18
COc1ccccc1-c1ccc(Nc2ccc(C(=O)N3CCOCC3)cc2)nn1	1.3	106	94	-6	2	9
COc1ccccc1NC(=O)Nc1nnc(C(C)C)s1	1.7	140*	107	-44	43	-5
CCCCNC1=CC(=O)C(=O)c2ccccc21	0.52	99	102	0	-11	-1
O=C(C1CCCN(CCCc2ccccc2)C1)N1CCCCCC1 (configuration not stated)	0.8	100	107	-1	-1	-5
COc1ccc(C(=O)C(OC(=O)c2ccccc2Cl)c2ccccc2)cc1 (configuration not stated)	1.5	140*	118	-44	26	-28
COc1ccc(C(=O)/C=C2\Sc3ccccc3N2C)cc1	7.3*	132*	115	-33	195*	-15
CC/C(=N\NC(=O)c1ccoc1C)c1ccc(C)o1	2	130*	106	-34	114	-4

Bioassay records from PubChem BioAssay.
